Data taken from ChEMBL document CHEMBL4270599, “Synthesis of a 3'-C-ethynyl-β-d-ribofuranose purine nucleoside library: Discovery of C7-deazapurine analogs as potent antiproliferative nucleosides” (Eur J Med Chem, 2018).

What was measured:
HMEC-1 = experiment: Antiproliferative activity against HMEC1 cells after 4 days by Coulter counter method; format: cell-based; conditions: Homo sapiens, HMEC-1, 96 h
Procedure, shortened: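 Primary HUVEC, primary HMVEC-d and the HMEC-1 line seeded at 20,000 cells/well in gelatin-coated plates in EC growth medium (EGM2). After overnight incubation, 5-fold compound dilutions added. Cells proliferated four days with compound, then trypsinized and counted by Coulter counter to derive IC₅₀.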

OVCAR-8 = experiment: Growth inhibition of human OVCAR8 cells assessed as cell growth at 10^-8 M incubated for 48 hrs by sulforhodamine B assay relative to control; format: functional; conditions: OVCAR-8, 48 h, read-out: Activity
Malme-3M = experiment: Growth inhibition of human MALME-3M cells assessed as cell growth at 10^-7 M incubated for 48 hrs by sulforhodamine B assay relative to control; format: functional; conditions: read-out: Activity
NCI-H23 = experiment: Growth inhibition of human NCI-H23 cells assessed as cell growth at 10^-7 M incubated for 48 hrs by sulforhodamine B assay relative to control; format: functional; conditions: NCI-H23, 48 h, read-out: Activity
IGROV-1 = experiment: Growth inhibition of human IGROV1 cells assessed as cell growth at 10^-8 M incubated for 48 hrs by sulforhodamine B assay relative to control; format: functional; conditions: IGROV-1, 48 h, read-out: Activity
SNB-75 = experiment: Growth inhibition of human SNB75 cells assessed as cell growth at 10^-6 M incubated for 48 hrs by sulforhodamine B assay relative to control; format: functional; conditions: SNB-75, 48 h, read-out: Activity
SF-539 = experiment: Growth inhibition of human SF539 cells assessed as cell growth at 10^-8 M incubated for 48 hrs by sulforhodamine B assay relative to control; format: functional; conditions: SF-539, 48 h, read-out: Activity
K562 [1] = experiment: Growth inhibition of human K562 cells assessed as cell growth at 10^-8 M incubated for 48 hrs by sulforhodamine B assay relative to control; format: functional; conditions: K562, 48 h, read-out: Activity
DU-145 = experiment: Growth inhibition of human DU145 cells assessed as cell growth at 10^-7 M incubated for 48 hrs by sulforhodamine B assay relative to control; format: functional; conditions: DU-145, 48 h, read-out: Activity
KM12 [2] = experiment: Cytotoxicity against human KM12 cells after 48 hrs by SRB assay; format: functional; conditions: KM12, 48 h
OVCAR-3 = experiment: Growth inhibition of human OVCAR3 cells assessed as cell growth at 10^-4 M incubated for 48 hrs by sulforhodamine B assay relative to control; format: functional; conditions: OVCAR-3, 48 h, read-out: Activity
RPMI-8226 = experiment: Cytotoxicity against human RPMI8226 cells after 48 hrs by SRB assay; format: functional; conditions: RPMI-8226, 48 h
HCC 2998 [3] = experiment: Growth inhibition of human HCC2998 cells assessed as cell growth at 10^-7 M incubated for 48 hrs by sulforhodamine B assay relative to control; format: functional; conditions: HCC 2998, 48 h, read-out: Activity
KM12 [4] = experiment: Growth inhibition of human KM12 cells assessed as cell growth at 10^-5 M incubated for 48 hrs by sulforhodamine B assay relative to control; format: functional; conditions: KM12, 48 h, read-out: Activity
HCC 2998 [5] = experiment: Cytotoxicity against human HCC2998 cells after 48 hrs by SRB assay; format: functional; conditions: HCC 2998, 48 h
A498 [6] = experiment: Growth inhibition of human A498 cells assessed as cell growth at 10^-6 M incubated for 48 hrs by sulforhodamine B assay relative to control; format: functional; conditions: A498, 48 h, read-out: Activity
SR = experiment: Growth inhibition of human SR cells assessed as cell growth at 10^-7 M incubated for 48 hrs by sulforhodamine B assay relative to control; format: functional; conditions: read-out: Activity
BT-549 = experiment: Growth inhibition of human BT549 cells assessed as cell growth at 10^-6 M incubated for 48 hrs by sulforhodamine B assay relative to control; format: functional; conditions: BT-549, 48 h, read-out: Activity
M14 [7] = experiment: Growth inhibition of human M14 cells assessed as cell growth at 10^-5 M incubated for 48 hrs by sulforhodamine B assay relative to control; format: functional; conditions: M14, 48 h, read-out: Activity
OVCAR-5 [8] = experiment: Cytotoxicity against human OVCAR5 cells after 48 hrs by SRB assay; format: functional; conditions: OVCAR-5, 48 h
EKVX = experiment: Growth inhibition of human EKVX cells assessed as cell growth at 10^-7 M incubated for 48 hrs by sulforhodamine B assay relative to control; format: functional; conditions: read-out: Activity
A549 = experiment: Cytotoxicity against human A549 cells after 48 hrs by SRB assay; format: functional; conditions: A549, 48 h
786-0 = experiment: Growth inhibition of human 786-0 cells assessed as cell growth at 10^-7 M incubated for 48 hrs by sulforhodamine B assay relative to control; format: functional; conditions: 786-0, 48 h, read-out: Activity
M14 [9] = experiment: Growth inhibition of human M14 cells assessed as cell growth at 10^-6 M incubated for 48 hrs by sulforhodamine B assay relative to control; format: functional; conditions: M14, 48 h, read-out: Activity
MDA-MB-231 [10] = experiment: Growth inhibition of human MDA-MB-231 cells assessed as cell growth at 10^-7 M incubated for 48 hrs by sulforhodamine B assay relative to control; format: functional; conditions: MDA-MB-231, 48 h, read-out: Activity
NCI-H322M = experiment: Growth inhibition of human NCI-H322M cells assessed as cell growth at 10^-5 M incubated for 48 hrs by sulforhodamine B assay relative to control; format: functional; conditions: read-out: Activity
SW-620 = experiment: Growth inhibition of human SW620 cells assessed as cell growth at 10^-7 M incubated for 48 hrs by sulforhodamine B assay relative to control; format: functional; conditions: SW-620, 48 h, read-out: Activity
MDA-MB-231 [11] = experiment: Growth inhibition of human MDA-MB-231 cells assessed as cell growth at 10^-8 M incubated for 48 hrs by sulforhodamine B assay relative to control; format: functional; conditions: MDA-MB-231, 48 h, read-out: Activity
PC-3 = experiment: Growth inhibition of human PC3 cells assessed as cell growth at 10^-7 M incubated for 48 hrs by sulforhodamine B assay relative to control; format: functional; conditions: PC-3, 48 h, read-out: Activity
OVCAR-5 [12] = experiment: Growth inhibition of human OVCAR5 cells assessed as cell growth at 10^-8 M incubated for 48 hrs by sulforhodamine B assay relative to control; format: functional; conditions: OVCAR-5, 48 h, read-out: Activity
A498 [13] = experiment: Growth inhibition of human A498 cells assessed as cell growth at 10^-8 M incubated for 48 hrs by sulforhodamine B assay relative to control; format: functional; conditions: A498, 48 h, read-out: Activity
K562 [14] = experiment: Cytotoxicity against human K562 cells after 48 hrs by SRB assay; format: functional; conditions: K562, 48 h
[15] = read-out: LC50 (the source's name)
[16] = read-out: pLC50 (the source's name) (converted)

Compound: C#C[C@@]1(O)[C@@H](CO)O[C@@H](n2cc(F)c3c(N)ncnc32)[C@@H]1O
- IC50 (HMEC-1): 0.061 µM
- growth at 0.01 µM (OVCAR-8): 96%
- growth at 0.1 µM (Malme-3M): 98%
- growth at 0.1 µM (NCI-H23): 91%
- growth at 0.01 µM (IGROV-1): 105%
- growth at 1 µM (SNB-75): 52%
- growth at 0.01 µM (SF-539): 104%
- growth at 0.01 µM (K562 [1]): 100%
- growth at 0.1 µM (DU-145): 92%
- CC50 (KM12 [2]; [15]): > 100 µM
- TGI (KM12 [2]; read-out: TGI): 24.9 µM
- GI50 (KM12 [2]; read-out: pGI50 (converted)): 0.501 µM
- TGI (KM12 [2]; read-out: pTGI (converted)): 25.1 µM
- growth at 100 µM (OVCAR-3): 3%
- CC50 (RPMI-8226; [15]): > 100 µM
- TGI (RPMI-8226; read-out: TGI): 1.98 µM
- GI50 (RPMI-8226; read-out: pGI50 (converted)): 0.219 µM
- TGI (RPMI-8226; read-out: pTGI (converted)): 2 µM
- growth at 0.1 µM (HCC 2998 [3]): 97%
- growth at 10 µM (KM12 [4]): 7%
- TGI (HCC 2998 [5]; read-out: TGI): 2.82 µM
- GI50 (HCC 2998 [5]; read-out: pGI50 (converted)): 0.603 µM
- CC50 (HCC 2998 [5]; [16]): 15.8 µM
- TGI (HCC 2998 [5]; read-out: pTGI (converted)): 2.82 µM
- growth at 1 µM (A498 [6]): 43%
- growth at 0.1 µM (SR): 65%
- growth at 1 µM (BT-549): 45%
- growth at 10 µM (M14 [7]): -48%
- CC50 (OVCAR-5 [8]; [15]): > 100 µM
- TGI (OVCAR-5 [8]; read-out: TGI): > 100 µM
- GI50 (OVCAR-5 [8]; read-out: pGI50 (converted)): 1.78 µM
- TGI (OVCAR-5 [8]; read-out: pTGI (converted)): > 100 µM
- growth at 0.1 µM (EKVX): 86%
- TGI (A549; read-out: TGI): 2.64 µM
- GI50 (A549; read-out: pGI50 (converted)): 0.38 µM
- CC50 (A549; [16]): > 100 µM
- TGI (A549; read-out: pTGI (converted)): 2.63 µM
- growth at 0.1 µM (786-0): 87%
- growth at 1 µM (M14 [9]): 29%
- growth at 0.1 µM (MDA-MB-231 [10]): 88%
- growth at 10 µM (NCI-H322M): -17%
- growth at 0.1 µM (SW-620): 61%
- growth at 0.01 µM (MDA-MB-231 [11]): 99%
- growth at 0.1 µM (PC-3): 84%
- growth at 0.01 µM (OVCAR-5 [12]): 96%
- growth at 0.01 µM (A498 [13]): 86%
- CC50 (K562 [14]; [15]): > 100 µM
- TGI (K562 [14]; read-out: TGI): > 100 µM
- GI50 (K562 [14]; read-out: pGI50 (converted)): 0.288 µM
- TGI (K562 [14]; read-out: pTGI): > 100 µM
